Laboratory results as given in ChEMBL document CHEMBL1151458, “Comparative analysis of the bactericidal activities of amphibian peptide analogues against multidrug-resistant nosocomial bacterial strains” (2008).
The source made the active and inactive calls. No cut-off for these calls is given here.

Tests used:
Acinetobacter baumannii [1] = experiment: Bactericidal activity against Acinetobacter baumannii isolate 2 with AMP-CFZ-CIP-LVX-PIP-SXT resistance phenotype assessed as concentration required for >= 3 log10 CFU/ml reduction in viable bacteria in sodium phosphate buffer at pH 7.4 after 1.5 hrs by liquid microdilution assay; type: functional
Outline: (§1)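 Clinical multidrug-resistant isolates grown to mid-log in tryptone soy broth and stored frozen. Exponential cells resuspended in 10 mM sodium phosphate buffer, pH 7.4, at 1 × 10^7 CFU/ml; 10 μl incubated with graded peptide concentrations in 100 μl at 37°C for 1.5 h. Plated on tryptone soy agar, CFU read after 24 h at 37°C. Peptide stocks in 20% ethanol.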

Pseudomonas aeruginosa [2] = experiment: Antimicrobial activity against Pseudomonas aeruginosa isolate 1 with AMP-CFZ-CIP-CTX-CXM-GEN-LVX-SXT-TET resistance phenotype at bactericidal concentration after 30 mins by time kill assay; type: functional, organism-based
Outline: (§2)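 Time-kill in 10 mM sodium phosphate buffer, pH 7.4: 1 × 10^7 CFU/ml mid-log clinical isolate (10 μl) exposed at 37°C to peptide at the 1.5-h bactericidal concentration or twofold that, in 100 μl. Samples taken from 2 min onward, plated on tryptone soy agar, CFU counted after 24 h at 37°C. Killing taken as ≥3 log10 CFU/ml drop.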

Acinetobacter baumannii [3] = experiment: Antimicrobial activity against Acinetobacter baumannii isolate 3 with AMP-AMC-CFZ-CIP-IPM-SXT-TET-TOB resistance phenotype assessed as time to kill at bactericidal concentration; type: functional; outline: as §2
Pseudomonas aeruginosa [4] = experiment: Bactericidal activity against Pseudomonas aeruginosa isolate 3 with AMP-CFZ-CTX-CIP-GEN-IPM-LVX-SXT-TET-TOB resistance phenotype assessed as concentration required for >= 3 log10 CFU/ml reduction in viable bacteria in sodium phosphate buffer at pH 7.4 after 1.5 hrs by liquid microdilution assay; type: functional; outline: as §1
Staphylococcus aureus [5] = experiment: Antimicrobial activity against Staphylococcus aureus isolate 1 with AMC-AMP-CIP-ERY-GEN-OXA-RIF resistance phenotype at twofold the bactericidal concentration within 30 mins; type: functional, organism-based; outline: as §2
Staphylococcus aureus [6] = experiment: Bactericidal activity against Staphylococcus aureus isolate 2 with AMC-AMP-CIP-ERY-GEN-LVX-OXA-RIF-TET resistance phenotype assessed as concentration required for >= 3 log10 CFU/ml reduction in viable bacteria in sodium phosphate buffer at pH 7.4 after 1.5 hrs by liquid microdilution assay; type: functional; outline: as §1
Enterococcus faecium [7] = experiment: Antimicrobial activity against Enterococcus faecium isolate 3 with AMP-CIP-CTX-ERY-GEN-LVX-SXT-TEC-VAN resistance phenotype at bactericidal concentration within 30 mins; type: functional, organism-based; outline: as §2
Acinetobacter baumannii [8] = experiment: Bactericidal activity against Acinetobacter baumannii isolate 3 with AMP-AMC-CFZ-CIP-IPM-SXT-TET-TOB resistance phenotype assessed as concentration required for >= 3 log10 CFU/ml reduction in viable bacteria in 40% heat-inactivated human serum after 1.5 hrs by liquid microdilution assay; type: functional
Outline: (§3)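 The buffer microdilution kill assay (1 × 10^7 CFU/ml mid-log cells, 10 μl in 100 μl, 37°C, 1.5 h, CFU on tryptone soy agar after 24 h) with serum added to 20% or 40% final. Serum was pooled from five healthy donors, clotted at room temperature, spun at 300 × g and heat-inactivated at 56°C for 30 min.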

Enterococcus faecium [9] = experiment: Bactericidal activity against Enterococcus faecium isolate 3 with AMP-CIP-CTX-ERY-GEN-LVX-SXT-TEC-VAN resistance phenotype assessed as concentration required for >= 3 log10 CFU/ml reduction in viable bacteria in 20% heat-inactivated human serum after 1.5 hrs by liquid microdilution assay; type: functional; outline: as §3
Acinetobacter baumannii [10] = experiment: Bactericidal activity against Acinetobacter baumannii isolate 3 with AMP-AMC-CFZ-CIP-IPM-SXT-TET-TOB resistance phenotype assessed as concentration required for >= 3 log10 CFU/ml reduction in viable bacteria in sodium phosphate buffer at pH 7.4 after 1.5 hrs by liquid microdilution assay; type: functional; outline: as §1
Pseudomonas aeruginosa [11] = experiment: Bactericidal activity against Pseudomonas aeruginosa isolate 1 with AMP-CFZ-CIP-CTX-CXM-GEN-LVX-SXT-TET resistance phenotype assessed as concentration required for >= 3 log10 CFU/ml reduction in viable bacteria in sodium phosphate buffer at pH 7.4 after 1.5 hrs by liquid microdilution assay; type: functional; outline: as §1

## H-GIFSKLAGKKLKNLLISG-NH2
Acinetobacter baumannii [1]
  Activity: 0.5 µM
Pseudomonas aeruginosa [2]
  Activity: inactive
Acinetobacter baumannii [3]
  Time: 2 min
Pseudomonas aeruginosa [4]
  Activity: 0.5 µM
Staphylococcus aureus [5]
  Activity: inactive
Staphylococcus aureus [6]
  Activity: 16 µM
Enterococcus faecium [7]
  Activity: inactive
Acinetobacter baumannii [8]
  Activity: 32 µM
Enterococcus faecium [9]
  Activity: 32 µM
Acinetobacter baumannii [10]
  Activity: 1 µM
Pseudomonas aeruginosa [11]
  Activity: 1 µM
